Sampled rows, rich in hits. Any-hit rate of the full collection: about 1.2%.
Diaphorase inh = inhibits diaphorase or chemically oxidizes, flagging diaphorase assay artifacts; diaphorase resazurin-to-resorufin fluorescence, NADH, 16 min; bacterial (C. kluyveri) enzyme, not human; inhibition, % at 20 µM; hit rate 0.69% among 190,000;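 active means primary screen inhibition at 20 µM above a set limit, cut at about 50% in these data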
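Assay system: diaphorase enzyme from Clostridium kluyveri; Input: enzyme working solution with 0.14 U/mL diaphorase; Timing: 16 min at room temperature; Technique: resorufin fluorescence, excitation 544 nm, emission 590 nm; Benchmarks: positive control minus NADH, DMSO neutral control.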
HKDC1 inhibitor = blocks human hexokinase HKDC1 activity | AID 493160 | recombinant HKDC1, G6PDH/diaphorase resazurin coupled fluorescence | hit rate 0.16% among 340,000 | inhibition, % at 20 µM;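 active means inhibition above about 35% when tested at 20 µM, limit read from the data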
Target sequence (Q2TB90 whole entry, looked up): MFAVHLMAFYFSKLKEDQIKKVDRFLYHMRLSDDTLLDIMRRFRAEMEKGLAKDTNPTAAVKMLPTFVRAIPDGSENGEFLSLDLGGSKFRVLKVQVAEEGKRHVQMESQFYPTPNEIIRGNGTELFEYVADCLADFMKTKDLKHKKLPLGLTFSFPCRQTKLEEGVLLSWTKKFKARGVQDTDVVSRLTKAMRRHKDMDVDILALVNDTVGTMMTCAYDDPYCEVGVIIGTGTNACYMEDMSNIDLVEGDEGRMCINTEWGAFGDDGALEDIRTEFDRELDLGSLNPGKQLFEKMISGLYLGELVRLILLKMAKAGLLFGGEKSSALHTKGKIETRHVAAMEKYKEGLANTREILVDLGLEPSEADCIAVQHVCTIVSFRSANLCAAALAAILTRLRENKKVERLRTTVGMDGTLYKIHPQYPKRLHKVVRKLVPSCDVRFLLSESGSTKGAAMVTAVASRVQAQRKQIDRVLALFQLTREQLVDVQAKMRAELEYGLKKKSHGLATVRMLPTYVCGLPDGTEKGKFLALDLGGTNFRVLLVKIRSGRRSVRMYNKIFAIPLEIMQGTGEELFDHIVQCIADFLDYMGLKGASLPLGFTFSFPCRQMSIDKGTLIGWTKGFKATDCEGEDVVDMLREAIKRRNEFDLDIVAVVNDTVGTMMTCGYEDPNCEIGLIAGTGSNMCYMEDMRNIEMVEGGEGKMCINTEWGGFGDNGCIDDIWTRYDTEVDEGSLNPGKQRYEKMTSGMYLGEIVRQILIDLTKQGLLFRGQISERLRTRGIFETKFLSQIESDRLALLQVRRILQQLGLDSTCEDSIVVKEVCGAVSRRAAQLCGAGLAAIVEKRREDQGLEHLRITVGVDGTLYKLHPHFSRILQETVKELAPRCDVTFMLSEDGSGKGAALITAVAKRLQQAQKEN
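Assay system – recombinant HKDC1 (HK5) hexokinase enzyme, produced in-house · Input – HKDC1 at 5 µg/mL · Reagent – glucose plus 1 mM ATP as hexokinase substrates · Timing – 90 min reaction incubation at room temperature, dark · Measured by – G6PDH/diaphorase-coupled fluorescence, 1 mM NADP, 100 µM resazurin, 525/613 nm · Benchmarks – DMSO-enzyme wells negative, buffer-substituted wells positive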
PfG6PD inh = PfG6PD (Plasmodium falciparum) enzyme inhibition. inhibition, % at 20 µM. PfGluPho enzyme, NADPH resazurin-diaphorase fluorescence. hit rate 0.78% among 350,000. AID 504690;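 active means inhibition reaching at least a set limit at 20 µM in the primary screen, cut at about 59% in these data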
Diaphorase act = counter-screen for diaphorase-based assays: diaphorase activators and chemical reducers | Diaphorase/resazurin coupled assay, resorufin fluorescence, 16 min; stronger effect = higher value; 1 = vehicle wells, 0 = NADH-free wells | activation factor at 20 µM | AID 1229 | hit rate 0.005% among 190,000;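 active means diaphorase activity raised at least twofold by the compound at 20 µM; inactive means activation factor below 2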
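Material: purified diaphorase enzyme from Clostridium kluyveri / Medium: HEPES pH 7.4 buffer with MgCl2 and Tween 20 / Schedule: enzyme reaction of 16 min at room temperature / Measured by: resorufin fluorescence, excitation 544 nm, emission 590 nm / Evaluation: rise in resorufin formation, marking diaphorase activation or chemical reduction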
G6PDH CS = L. mesenteroides G6PDH inhibition counter-screen | Purified L. mesenteroides G6PDH, diaphorase/resazurin coupled fluorescence, 45 min | inhibition, % at 5 µM | hit rate 0.12% among 200,000 | AID 1020; in the data active means inhibition above about 50%
PfGluPho conf = confirmation of Plasmodium falciparum G6PD inhibitors; shares compounds with PfG6PD inh; recombinant PfGluPho, NADPH-diaphorase-resazurin fluorescence; AID 504753; hit rate 34% among 2,400; inhibition, % at 20 µM;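 active means inhibition of at least 50% at 20 µM in any single replicate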
Diaphorase 10uM = counter-screen for P. falciparum G6PD inhibitors: diaphorase inhibitors, oxidizers | inhibition, % at 20 µM | hit rate 39% among 820 | diaphorase-coupled resazurin reduction, fluorescence, NADPH 10 uM | AID 504862 | shares compounds with PfG6PD inh;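 active means average inhibition reaching 50% or more with the compound at 20 µM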;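 further: resorufin red fluorescence formed as diaphorase reduces resazurin using NADPH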
Diaph ctr 30uM = counter-screen for P. falciparum G6PD inhibitors: diaphorase inhibitors, oxidizers. shares compounds with PfG6PD inh. Diaphorase/resazurin coupled assay, resorufin fluorescence, 30 uM NADPH. inhibition, % at 20 µM. hit rate 29% among 820;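 active means inhibition averaging 50% or more, tested at 20 µM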
Large screens that a line does not name were inactive (follow-up assays come after a bar, where shown).

Cc1cc(C(=O)NC(C)CCc2ccccc2)ccc1[N+](=O)[O-] (stereo unspecified)	none (no result: Diaphorase inh, Diaphorase act, G6PDH CS)
CC[n+]1c(/C=C/N(C)c2ccccc2)oc2ccc(Cl)cc21	none
CCN1C(C)=CC(=O)[C@@H](O)[C@H]1c1ccccc1Br	none (no result: Diaphorase inh, Diaphorase act, G6PDH CS)
Cc1ccccc1C(=O)Nc1sc2c(c1C(=O)O)CCC2	none
Cc1ccc(S(=O)(=O)Nc2ccccc2N2CCOCC2)cc1	PfG6PD inh 62 (no result: Diaphorase inh, Diaphorase act, G6PDH CS) | PfGluPho conf inactive
COc1ccc(C(=O)NCCNC(=O)c2cnccn2)cc1OC	none (no result: Diaphorase inh, Diaphorase act, G6PDH CS)
CCCC(C(=O)Nc1ccc(S(=O)(=O)N2CCCC2)cc1)c1ccccc1 (stereo unspecified)	none (no result: Diaphorase inh, Diaphorase act, G6PDH CS)
S=C(c1ccc(Br)cc1)N1CCN(Cc2ccccc2)CC1	PfG6PD inh 60 | PfGluPho conf inactive
Cc1ccc(Nc2ccccc2)cc1	none
CN[C@H]1C[C@H]2c3[nH]c4ccccc4c3CCN2C(=O)[C@H]1[C@H](C)O	none (no result: Diaphorase inh, HKDC1 inhibitor, Diaphorase act, G6PDH CS)
Cc1ccc(S(=O)(=O)N2[C@@H](c3ccc(Cl)cc3)C(C(=O)O)=CC[C@H]2c2ccc(Cl)cc2)cc1	none (no result: Diaphorase inh, Diaphorase act, G6PDH CS)
Cc1cc(C)c2c(=O)n(CC(=O)N3CCC(N4CCCCC4)CC3)sc2n1	PfG6PD inh 80 | PfGluPho conf 63 | Diaphorase 10uM inactive | Diaph ctr 30uM inactive
Cc1ccc(S(=O)(=O)O/N=C2\CCCc3ccccc32)cc1	none
CCN(CC)c1ccc(N)cc1S(=O)(=O)Nc1ccccc1OC	PfG6PD inh 67 (no result: Diaphorase inh, Diaphorase act, G6PDH CS) | PfGluPho conf inactive
Cc1cccc(S(=O)(=O)Nc2cc(Cl)ccc2N2CCOCC2)c1	PfG6PD inh 87 (no result: Diaphorase inh, Diaphorase act, G6PDH CS) | PfGluPho conf inactive
CCCCC(=O)NNC(=S)NC(=O)c1ccc(C)cc1	none
O=c1cc(CSc2nc3cc(Cl)ccc3o2)nc2sccn12	PfG6PD inh 80 | PfGluPho conf inactive
Cc1ccccc1NC(=O)NCCCCc1ccccc1	none (no result: Diaphorase inh, Diaphorase act, G6PDH CS)
CCN(CC)c1ccc(NC(=O)c2ccccn2)cc1S(=O)(=O)Nc1ccccc1OC	PfG6PD inh 60 (no result: Diaphorase inh, Diaphorase act, G6PDH CS) | PfGluPho conf inactive
Oc1ccc(C(=S)N2CCN(Cc3ccccc3)CC2)cc1	none (no result: Diaphorase inh, Diaphorase act, G6PDH CS)
S=c1nc[nH]c2c1ncn2-c1ccc(Cl)cc1	PfG6PD inh 66 (no result: Diaphorase inh, Diaphorase act, G6PDH CS) | PfGluPho conf inactive
Cc1ccc(CN2CC(C(=O)N3CC=C(c4ccccc4)CC3)CC2=O)cc1 (stereo unspecified)	none (no result: Diaphorase inh, Diaphorase act, G6PDH CS)
CCC(C)c1ccccc1OCCn1ccnc1 (stereo unspecified)	PfG6PD inh 70 | PfGluPho conf 56 | Diaphorase 10uM inactive | Diaph ctr 30uM inactive
CN(C)S(=O)(=O)c1cccc(NC(=S)Nc2cccc3cnccc23)c1	PfG6PD inh 69 (no result: Diaphorase inh, Diaphorase act, G6PDH CS) | PfGluPho conf inactive
c1ccc(Cc2nnc3n2N=C(c2ccccc2)CS3)cc1	PfG6PD inh 61.2 | PfGluPho conf inactive
CC(C)CC(C(=O)Nc1cccc(O)c1)N1C(=O)c2ccccc2C1=O (stereo unspecified)	none (no result: Diaphorase inh, Diaphorase act, G6PDH CS)
Cc1ccc(SCc2c(C(=O)N/N=C/c3ccoc3)nnn2-c2nonc2N)cc1	none (no result: Diaphorase inh, Diaphorase act, G6PDH CS)
CCc1cccc(OCCn2nc(C(=O)O)c3ccccc3c2=O)c1	none
COC(=O)/C=c1/sc2nc3ccccc3n2c1=O	PfG6PD inh 74.7 | PfGluPho conf inactive
COc1ccccc1OCCn1ccnc1	none (no result: Diaphorase inh, Diaphorase act, G6PDH CS)
S=C(Nc1ccccc1)N1CCN(c2ccccn2)CC1	none
Cc1nc(-c2ccc(Cl)cc2)sc1C1(C)CC(c2ccc(C#N)cc2)=NO1 (stereo unspecified)	none (no result: Diaphorase inh, Diaphorase act, G6PDH CS)
O=[N+]([O-])c1ccc(COc2cccc3cccnc23)cc1	none (no result: Diaphorase inh, Diaphorase act, G6PDH CS)
CC(C)C1=CC(=NS(=O)(=O)c2cccc([N+](=O)[O-])c2)C=C(C(C)C)C1=O	PfG6PD inh 78 | PfGluPho conf inactive
Cc1cc(C)c(SSc2nnnn2-c2ccccc2)c(C)c1	PfG6PD inh 113 (no result: Diaphorase inh, HKDC1 inhibitor, Diaphorase act, G6PDH CS) | PfGluPho conf inactive
O=C(c1ccco1)N1CCN(C(=O)c2ccc(-c3ccc([N+](=O)[O-])cc3)o2)CC1	PfG6PD inh 64.3 (no result: Diaphorase inh, Diaphorase act, G6PDH CS) | PfGluPho conf inactive
CC(C)(C)NC(=O)C(c1ccccn1)N(C(=O)C1CSC(=O)C1)c1ccccc1F (stereo unspecified)	none
Cn1c(=O)c2c([nH]c(=S)n2Cc2ccc(Cl)cc2)n(C)c1=O	PfG6PD inh 62 (no result: Diaphorase inh, Diaphorase act, G6PDH CS) | PfGluPho conf inactive

Screens deposited in PubChem by Sanford-Burnham Center for Chemical Genomics.
